Screens from PubChem.
SMARCA2 act – increases SMARCA2 function in MMTV reporter cells; MG213 cells, MMTV-luciferase reporter, dexamethasone, overnight; activation, % at 9.1 µM; hit rate 1% among 370,000; AID 652017; in the data active = activation above about 7.8%;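 also: 0% = vehicle wells and 100% = reference activator wells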
SR-BI HDL uptake – mouse SR-BI HDL lipid transfer inhibition. Q61009. ldlA[mSR-BI] CHO cells, DiI-HDL uptake fluorescence, 3 h. inhibition, % at 12.5 µM. hit rate 0.96% among 320,000;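 active = mean replicate inhibition of at least 70% and a set share of replicates each scoring 70 or more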;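 also: 0% = median of neutral control wells and 100% = median of positive control wells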
Target sequence (Q61009 whole entry, looked up): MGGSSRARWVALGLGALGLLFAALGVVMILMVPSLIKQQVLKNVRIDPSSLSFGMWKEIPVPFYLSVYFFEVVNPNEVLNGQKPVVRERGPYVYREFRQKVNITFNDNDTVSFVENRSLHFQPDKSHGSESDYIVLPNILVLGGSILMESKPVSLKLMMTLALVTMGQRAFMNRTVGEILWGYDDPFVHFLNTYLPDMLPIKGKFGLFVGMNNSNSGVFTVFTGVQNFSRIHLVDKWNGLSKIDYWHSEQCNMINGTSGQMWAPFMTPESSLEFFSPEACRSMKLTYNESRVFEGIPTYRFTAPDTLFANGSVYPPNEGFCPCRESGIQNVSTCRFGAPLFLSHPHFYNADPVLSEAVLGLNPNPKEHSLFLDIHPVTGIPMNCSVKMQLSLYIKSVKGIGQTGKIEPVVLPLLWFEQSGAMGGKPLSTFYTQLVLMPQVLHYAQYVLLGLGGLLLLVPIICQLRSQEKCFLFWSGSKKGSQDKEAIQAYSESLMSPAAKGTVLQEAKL
SR-BI uptake up – enhances SR-BI lipid uptake from DiI-HDL; CHO ldlA[mSR-BI] cells, DiI-HDL uptake fluorescence, 3 h; 100 = double the neutral-control signal; activation, % at 12.5 µM; hit rate 0.096% among 320,000; AID 504775;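 active = mean replicate activation of at least 60% and every replicate at or above 60%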;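 also: 0% = median plate neutral-control signal and 100% = twice that signal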
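Test system: SR-BI-overexpressing, LDLR-lacking CHO cells. Measured by: DiI fluorescence, bottom read. Medium: Ham's F12 with 0.5% BSA, HEPES 25 mM, pH 7.4. Timing: 3 h uptake period with compound, 37 °C.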
Vif imaging – HIV Vif inhibition. HEK293T cells, Vif self-association by quenched fluorescence, imaging, 24 h. inhibition, % at 7.49 µM. AID 602346. hit rate 0.35% among 340,000; in the data active = inhibition above about 50%, passing the limit was not always enough
H9c2 TAG inh – reduces triacylglycerol accumulation in H9c2 cells. Nile Red lipid (TAG) fluorescence; cells loaded with 200 µM oleic acid. inhibition, % at 12.5 µM. hit rate 0.66% among 230,000;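 active = pattern-corrected inhibition of lipid staining of at least 50% with the nuclear-stain viability signal not falling by more than 50%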;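 also: 0% = DMSO wells and 100% = triacsin C control wells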
TAG conf – confirmation of triacylglycerol accumulation inhibitors. H9c2 lipid accumulation, Nile Red fluorescence; cells loaded with 200 µM oleic acid. AID 651629. shares compounds with H9c2 TAG inh. hit rate 71% among 990. inhibition, % at 12.5 µM;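 active = mean inhibition across replicates of 40% or more; inactive = mean inhibition below 40%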;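 also: plate controls were DMSO only wells for no effect and Triacsin C treated wells for full effect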
Numbers without * were called inactive; · = no result given. A selection: hits, their analogues and other compounds. The true share with any hit is near 2.5%.

SMILES | SMARCA2 act | SR-BI HDL uptake | SR-BI uptake up | Vif imaging | H9c2 TAG inh | TAG conf
CCc1ccc(/C=N/NC(=O)c2cc(C3CC3)nc3ccc(Br)cc23)s1 | -2.8 | 87.1* | -87.1 | -12.6 | 60.4* | 40.4*
CN(C)CCCNC(=O)CC1C[C@H](C(=O)N2CCCCC2)[C@@]2(CCc3ccccc3)c3[nH]c4ccccc4c3CCN2C1=O (stereo not given in full) | 1.6 | -2.5 | 2.5 | · | 53.1* | 48.1*
C[C@H](CO)N1C[C@H](C)[C@@H](CN(C)Cc2ccc(-c3ccccc3)cc2)Oc2c(NC(=O)Cc3ccccc3)cccc2C1=O | · | 15.2 | -15.2 | -8.1 | 50.1* | 59.1*
O=C(O)CCn1cc(/C=N/O)c(-c2cccc([N+](=O)[O-])c2)n1 | -0.3 | -14.4 | 14.4 | 2.5 | 1.1 | ·
Cc1cc(NC(=O)c2ccccc2F)n(-c2nc3ccccc3[nH]2)n1 | -1.1 | 76.5* | -76.5 | 6.0 | 64.1* | 57.0*
COc1ccc(CC(N)c2csc(NC(=O)Nc3ccccc3C(C)C)n2)cc1 (stereo not given) | -3.8 | · | · | -0.7 | 57.7* | 41.9*
CC(C)C[C@H]1COc2cc(Br)ccc2S(=O)(=O)N1Cc1cccc(Cl)c1 | 1.1 | · | · | · | · | ·
Cc1ccc(-n2nnc3ccccc3c2=O)cc1C | 3.5 | 13.1 | -13.1 | · | -14.1 | ·
CCCCCCC12C(=Cc3cc4c(cc31)OCCO4)c1cc(OC)c(OC)cc1C(CC(=O)NCc1ccccc1)N2C(=O)OC (stereo not given) | -2.9 | · | · | · | · | ·
CSC1=C(C#N)C(c2ccccc2C)C(C#N)=C(N)N1 (stereo not given) | 0.6 | -1.6 | 1.6 | -11.7 | 55.0* | 5.1
CC(=O)N1CCN(c2ccc(N3CCN(C(C)=O)[C@H](C)C3)c(C)c2)[C@H](C)C1 | -6.6 | · | · | · | · | ·
C=CCN(CC=C)C(=S)NC(=O)c1ccc(OC)cc1 | 5.3 | 18.9 | -18.9 | 6.7 | 22.4 | ·
C[C@@H]1CN([C@H](C)CO)C(=O)c2cccc(NC(=O)Nc3ccc(C(F)(F)F)cc3)c2O[C@H]1CN(C)S(=O)(=O)c1cccs1 | -0.3 | 0.0 | 0.0 | -0.5 | 70.6* | 62.9*
Cc1cc(N2CCOCC2)nc2ccc(NC(=O)C3CCC(C)CC3)cc12 (stereo not given) | 0.1 | 49.5 | -49.5 | 5.4 | 53.9* | 37.2
O=C(CSc1cccc2cccnc12)Nc1ccc(S(=O)(=O)N2CCOCC2)cc1 | 0.3 | -4.7 | 4.7 | -2.2 | 72.4* | 56.7*
CCOC(=O)c1c[nH]c(=S)n(-c2ccccc2)c1=O | -0.8 | -17.4 | 17.5 | -12.6 | -7.9 | ·
Cc1cc(N2CCN(Cc3cn(C)nc3-c3cccc(Cl)c3)CC2)cc(C)n1 | -4.8 | -22.9 | 22.9 | -2.9 | 71.0* | 77.0*
COc1ccc2c(c1)c(CC(=O)Nc1ccc(C)cc1)c(C)n2C(=O)c1ccc(Cl)cc1 | 0.0 | -2.9 | 2.9 | -9.4 | 61.5* | 49.7*
COc1ccc(C(=O)NNC(=O)c2ccc3ccccc3c2)cc1 | 2.4 | 11.6 | -11.6 | -1.8 | 1.8 | ·
Cc1cc(C)n(-c2cc(N3CCN(C(=O)c4ccc(C(C)(C)C)cc4)CC3)ccc2[N+](=O)[O-])n1 | -3.2 | 60.0 | -60.0 | -5.5 | -28.0 | ·
COc1ccc2c(c1)CC/C(=C/c1ccncc1)C2=O | · | -2.7 | 2.7 | -9.2 | · | ·
CCCCCCCC(=O)Nc1cc(C(=O)NCCC)ccc1N1CCC2(CC1)CC(c1cccc(Br)c1)=NO2 | 0.1 | -9.4 | 9.4 | -4.9 | 70.3* | 61.2*
CSc1cc(-c2ccc(Cl)cc2)n(Cc2ccccc2)c(=O)c1C#N | 0.9 | -18.2 | 18.2 | 3.4 | 64.1* | 36.5
COC(=O)[C@]1(CC(C)C)NC=C(C(=O)c2ccccc2)[C@@H]1c1cccc(C(F)(F)F)c1 | -0.3 | · | · | · | · | ·
C=CCNC(=O)COC(=O)c1ccc(Sc2nncn2C)c([N+](=O)[O-])c1 | 0.4 | -9.3 | 9.3 | 4.3 | -7.1 | ·
CCOC(=O)C(=N/O)/C(C)=N/NC(C)=O | -2.2 | -13.9 | 13.9 | 2.9 | 10.6 | ·
